Laboratory results published in PubChem BioAssay AID1424 (The Scripps Research Institute Molecular Screening Center, 2008).
Among all 220,000 compounds or so, about 390 (0.18%) were called active. Shown is part of a subset that was picked to be rich in actives. Unmarked numbers belong to inactive results.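 Rule for the calls: active = activation above its plate's cutoff, the mean activation of test wells on that plate plus 3 SD (cut at about 19% in these data); inactive = the rest.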 Residues, ends and D or L forms follow the SMILES beside them. *: point of attachment. OPac = O=C(CO*)c1ccccc1; Bz = O=C(c1ccccc1)*

These molecules were tested on transient receptor potential cation channel N1 (TRPN1/NompC), Danio rerio (assay: TRPN1 activation via calcium influx – cell-based, HEK293, calcium fluorescence, zebrafish, primary screen (AID 1424;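 note: 0% = DMSO alone and 100% = 87 µM carbachol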)). Settings: HEK293 zebrafish TRPN1-YFP, Fluo-8 calcium fluorescence; at 3 µM; active compounds read high; 100% = response to 87 µM carbachol.
Method in brief: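 Assay system: Zebrafish TRPN1-YFP in HEK293 cells | Incubation: Dye loading 1 h at 37 °C, then 30 min room temperature | Measured by: Kinetic Fluo-8 fluorescence, ex 470-495, em 515-575 nm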
`O=C(/C=C/c1cccs1)NCc1cccnc1` was tested, and the activation was 0.53%.
Molecule `COc1ccc(/C=N/NC(=O)C(C)N(c2ccc(OC)cc2)S(C)(=O)=O)cc1` (stereo not drawn) has an activation of 0.5%.
In the case of `Cc1cccc(OCC(=O)NC(=S)Nc2ccccc2N2CCOCC2)c1`, the activation is reported as -0.19%.
Work on `C=CCNC(=S)N1CCc2[nH]c3ccccc3c2C1` yielded an activation of 0.61%.
With `CCOc1cc(/C=C(\C#N)c2nc(-c3cccs3)c(NC(C)=O)s2)ccc1O` the activation was 26.9% (active).
Work on `CCCCCCCCCOC1OC(CO)C(O)C(O)C1NC(C)=O` (stereo not drawn) yielded an activation of 1.72%.
For `Cc1nc(=O)c(-c2ccccc2)c(C)n1-c1ccc(Br)cc1`, the activation was 1.06%.
`NS(=O)(=O)c1ccc(NC(=O)COC(=O)c2cc3ccccc3oc2=O)cc1` showed an activation of 0.38%.
Work on `COc1ccc(S(=O)(=O)NC(C)C)cc1C(=O)NC1CCCCC1` yielded an activation of -0.93%.
Molecule `COc1ccc(C(=O)NC(=S)NNC(=O)CCc2ccccc2)cc1` has an activation of 12%.
`COc1ccc(NC(=S)N2N=CCC2c2ccccc2)cc1` (stereo not drawn) gave an activation of 0.6%.
Work on `COCCN(Cc1cc2cc3c(cc2nc1Cl)OCO3)C(=O)c1cccc(C)c1` yielded an activation of 0.19%.
With `O=C(CNCc1ccc(Cl)cc1)Nc1cccc(C(=O)O)c1` the activation was 0.21%.
For `Cc1cc2nc3c(=O)n(Cc4ccccc4)c(=O)[nH]c3nc2cc1N`, the activation was 37.4% (active).
`O=C(O)CCN(Cc1ccccc1)S(=O)(=O)c1c(Cl)cccc1Cl` gave an activation of 0.3%.
`Cc1ccc(NC(=O)Nc2nnc(-c3ccncc3)s2)cc1` was tested, and the activation was 20.7% (active).
`CC(C)c1ccc(NC(=S)NC2CC3C=CC2C3)cc1` (stereo not drawn) gave an activation of 1.72%.
With `CN(CC(=O)Nc1cccc(F)c1)CC(=O)Nc1cccc([N+](=O)[O-])c1` the activation was 44.2% (active).
`CC(=O)Nc1ccc(CN2CCN(Cc3ccc(F)c(F)c3)C(CCO)C2)cc1` (stereo not drawn) showed an activation of 2.06%.
Molecule `O=C(COC(=O)c1ccco1)NCc1ccc(Cl)cc1` has an activation of 0.49%.
Work on `CC1C(=O)NC(=O)C1c1ccccc1` (stereo not drawn) yielded an activation of 0.95%.
Work on `COC(=O)c1ccc(C(NC(=O)OCc2ccccc2)/C(C)=C/[C@@H](C)C(=O)NCc2ccc(OC)c(OC)c2)cc1` (stereo partly drawn) yielded an activation of -0.55%.
`CCOC(=O)/C(C#N)=C/c1ccc(N2CCCCC2)cc1` was tested, and the activation was 2.02%.
Work on `CC(C)(c1ccccc1)c1ccc(OCCN)cc1` yielded an activation of 2.87%.
Work on `O=[N+]([O-])/C=C1\CCCCCN1` yielded an activation of 3.32%.
`NC(=O)CC[C@@H]1NC(=O)[C@@H]2CCCN2C(=O)c2cc([N+](=O)[O-])cc(F)c2NCCC[C@@H](C(N)=O)NC1=O` gave an activation of 1.08%.
For `COC(=O)c1ccc(CN2CCC(CO)(Cc3ccc(OC)cc3)CC2)cc1`, the activation was 4.67%.
`Cn1cnc(C(F)(F)F)c1-c1ccc([N+](=O)[O-])cc1` was tested, and the activation was -1.25%.
For `O=C(NC(=O)N1CCSCC1)c1c(Cl)cccc1Cl`, the activation was 2.1%.
With `Cc1ccc(C(=O)Nc2nnc(-c3ccncc3)s2)o1` the activation was 1.91%.
With `CC(C[N+](C)(C)C)OC(N)=O` (stereo not drawn) the activation was 0.21%.
With `COC(=O)c1cc(NC(=O)CN2CCN(C(C)=O)CC2)cc(C(=O)OC)c1` the activation was 2.13%.
In the case of `CCN1CCC2(CC1)N=C(c1ccc(F)cc1)C(=S)N2C(=O)c1ccc(C)cc1`, the activation is reported as -0.33%.
`Cc1nn(-c2ccccc2)c(NC(=O)c2cccs2)c(-c2ccc(Cl)cc2)c1=O` was tested, and the activation was -0.42%.
Molecule `COc1ccc(OC)c(-c2c(=O)n(OCc3ccccc3Br)c3ccccc3[n+]2[O-])c1` has an activation of -1.72%.
`COc1cc(OC)c(C(=O)NC2CC(C)(C)NC(C)(C)C2)cc1OC` showed an activation of 2.05%.
For `CC(=O)OC(C)C[N+](C)(C)C` (stereo not drawn), the activation was 51% (active).
`Cc1cc(C)c(S(=O)(=O)N2CCOCC2)cc1C` was tested, and the activation was -0.54%.
In the case of `Oc1ccc2ccc3cccc[n+]3c2c1`, the activation is reported as 33.7% (active).
`CCC(C(=O)OCC(=O)Nc1ccc(C(=O)Nc2ccc(OC)cc2)cc1)c1ccccc1` (stereo not drawn) gave an activation of 2.79%.
`CC(=O)c1ccc(N2CCN(S(=O)(=O)c3c(C)[nH]c(=O)[nH]c3=O)CC2)cc1` was tested, and the activation was 0.25%.
Molecule `O=C(C1=C[C@H](c2ccc(C(F)(F)F)cc2)C[C@H](OCc2ccc(CO)cc2)O1)N1CCN(Cc2ccccc2)CC1` has an activation of -0.62%.
In the case of `COCCCNC(=O)CNC(=S)N(Cc1cc(OC)c(OC)c(OC)c1)C1CCCC1`, the activation is reported as 0.25%.
`COc1ccc(N2C(=O)c3ccccc3NC2c2ccc(OC)c(CN3CCOCC3)c2)cc1` (stereo not drawn) was tested, and the activation was 0.64%.
For `O=C(COC(=O)c1c2c(nc3ccccc13)/C(=C\c1cccs1)CCC2)Nc1ccccc1Cl`, the activation was -1.63%.
`O=C(CNC(=O)c1ccccc1)NCC(=O)OCC(=O)c1ccccc1` (Bz-Gly-Gly-OPac) gave an activation of 1.5%.
`COc1cc(OC)c(-n2c(C)cc(C=O)c2C)cc1Cl` was tested, and the activation was -1.14%.
Molecule `O=C(NCC(c1cccs1)N1CCOCC1)c1cc(-c2ccccn2)nc2ccccc12` (stereo not drawn) has an activation of 1.98%.
`CCCCC(=O)NNC(=S)NC(=O)C(c1ccccc1)c1ccccc1` was tested, and the activation was 84.8% (active).
Molecule `COc1ccc(C(C)=O)cc1COc1ccc(Cl)c(C)c1` has an activation of 0.81%.
Work on `CCC(C(=O)Nc1ccc2c(c1)OCCO2)c1ccccc1` (stereo not drawn) yielded an activation of -0.31%.
For `CC(C)n1c(NCc2c[nH]c3ccccc23)nc2ccccc21`, the activation was -0.19%.
With `COC(=O)/C(C#N)=C/c1occc1C` the activation was 1.02%.
With `O=C(N1CCCCC1)N1CCN(C(=O)N2CCCCC2)CC1` the activation was 1.43%.
For `COc1cc(OC)c(C(=O)NC2CCCCCC2)cc1OC`, the activation was 32.1% (active).
`Cc1cccn2c(=O)c(/C=C3\SC(=S)N(CC(C)C)C3=O)c(NCCCOC(C)C)nc12` showed an activation of 1.73%.
With `COc1cc(C(=O)OC(C)C(=O)NCC2CCCCC2)cc(NC(=O)c2ccco2)c1OC` (stereo not drawn) the activation was -0.78%.
`CCOc1ccccc1N1CN(Cc2ccccc2)CNC1=S` was tested, and the activation was -0.98%.
In the case of `COc1cc(OC)c(-n2cc(-c3ccc(Cl)cc3)[nH]c2=O)cc1Cl`, the activation is reported as 32.6% (active).
`O=C(NC(Nc1nc2ccc([N+](=O)[O-])cc2s1)(C(F)(F)F)C(F)(F)F)c1ccccc1` was tested, and the activation was 27.4% (active).
With `CC(C)C(=O)Nc1cccc(NC(=S)NC(=O)C(c2ccccc2)c2ccccc2)c1` the activation was 2.14%.
`COC(=O)c1ccccc1NC(=O)c1ccccc1NS(C)(=O)=O` showed an activation of -1.95%.
Work on `O=C(COc1ccccc1)N1CCN=C1SCc1cccc(F)c1` yielded an activation of -0.02%.
In the case of `O=C(O)c1cccc(N2C(=O)Nc3ccccc3N2O)c1`, the activation is reported as -0.51%.
`CCn1c(=S)[nH]c2sc3c(c2c1=O)CCCCC3` showed an activation of 0.92%.
`COc1ccc(N2C(=O)c3cccc4cccc(c34)C2=O)nn1` was tested, and the activation was -0.39%.
Work on `Cc1cc(C)c(OCCN2CC(C)OC(C)C2)c(Br)c1` (stereo not drawn) yielded an activation of -2.75%.
In the case of `O=c1c(Cl)c(NCc2ccc(F)cc2Cl)cnn1C12CC3CC(CC(C3)C1)C2`, the activation is reported as 0.56%.
`Cc1nn(-c2cc(Cl)ccc2N)c(=O)c2ccccc12` showed an activation of -1.21%.
With `Cc1occc1C(=O)Nc1nnc(-c2ccncc2)s1` the activation was 0.89%.
For `Cc1ccc(O)c(NC(=S)NC(=O)COc2ccc(Br)cc2)c1`, the activation was 30.4% (active).
Molecule `Cc1onc(-c2ccccc2)c1C(=O)NNC(=S)NC(=O)c1ccc(F)cc1` has an activation of 13.6%.
In the case of `CC1CN(CCCOc2ccccc2-c2ccccc2)CC(C)O1` (stereo not drawn), the activation is reported as -1.64%.
`CC(=O)c1sc(NC(=O)C2=NN(c3ccccc3)C(=O)CC2)nc1C` was tested, and the activation was 0.7%.
`CCN1/C(=C/c2ccc3ccc(C)cc3[n+]2CC)Sc2ccccc21` was tested, and the activation was 30.7% (active).
Work on `CC(C)(C)NC(=O)CN1CCC(NC(=O)C23CC4CC(CC(C4)C2)C3)CC1` yielded an activation of 2.37%.
`Cc1cc(C)c2[nH]c(=O)c(CN(Cc3ccccc3)C(=S)NCCCN(C)C)cc2c1` was tested, and the activation was -0.96%.
`COCc1c(N)c(C)nc(Cl)c1C#N` was tested, and the activation was -0.99%.
For `Cn1ccs/c1=N\S(=O)(=O)c1ccc(C(C)(C)C)cc1`, the activation was 1.16%.
`Cc1ccc(N2C(=O)S/C(=C/c3cn(C)c4ccccc34)C2=O)cc1` showed an activation of 1.3%.
In the case of `CCN1CCN(CCNC(=O)c2ccc(/C=C3/Sc4ccccc4N(Cc4cccc(C)c4)C3=O)cc2)CC1`, the activation is reported as 4.77%.
`COCc1cc(=O)[nH]c(SC)n1` showed an activation of 1.98%.
`CCCc1nnc(SCC(=O)N2C(C)CCCC2C)n1CC` (stereo not drawn) was tested, and the activation was 37.6% (active).
`CN=C1C=C/C(=N/N=c2\ccn(O)cc2C)C=C1C` was tested, and the activation was -3.14%.
Molecule `CCN(CC)C(=O)CC1(c2ccccc2OC)CCOC(C(C)C)C1` (stereo not drawn) has an activation of -0.7%.
In the case of `CCOC(=O)C1(Cc2cccc(OC)c2)CCN(C(C)COC)CC1` (stereo not drawn), the activation is reported as -0.77%.
`COc1cc(OC)cc(C(=O)N[C@H](C(=O)OCC(=O)NC(C)c2ccccc2)C(C)C)c1` (stereo partly drawn) was tested, and the activation was 46.5% (active).
In the case of `CC1=CC2=NC(=O)/C(=C/c3coc4ccccc4c3=O)C(=N)N2O1`, the activation is reported as 35.5% (active).
In the case of `CN(C)CCOCCOc1ccc(Cl)c2ccccc12`, the activation is reported as 1.52%.
`CONc1nc2nonc2nc1NOC` was tested, and the activation was 2.6%.
With `CC(NC(=O)COC(=O)c1cc(=O)[nH]c2ccccc12)c1ccccc1` (stereo not drawn) the activation was 2.26%.
For `NS(=O)(=O)c1ccc(NC(=O)COC(=O)c2c3c(nc4ccccc24)/C(=C\c2ccc4c(c2)OCO4)CCC3)cc1`, the activation was 47.9% (active).
Work on `Cc1ccc2cc(CN(c3ccc(C)c(C)c3)S(C)(=O)=O)c(=O)[nH]c2c1` yielded an activation of 1.62%.
In the case of `Cc1ccc(-n2c(C)cc(/C=N/Nc3ccc([N+](=O)[O-])cn3)c2C)c(C)c1`, the activation is reported as -0.82%.
In the case of `COc1ccc(C(=O)NC(=S)NNC(=O)c2c(-c3ccccc3)noc2C)cc1`, the activation is reported as 44% (active).
Molecule `Cc1ccc(CN(C)CC(=O)Nc2cccc([N+](=O)[O-])c2)o1` has an activation of -1.16%.
In the case of `Cc1ccc(NC(=O)CN(C)CC(=O)Nc2cccc(F)c2)cc1[N+](=O)[O-]`, the activation is reported as 8.52%.
With `CCc1nc2ccccc2c(C(=O)NCc2ccc(OC)cc2)c1C` the activation was -0.1%.
